“And” between values parts separate entries of the source, which are not always exact repeats. Equal entries are not always repeated. Where two headings read alike, the source gives them in different places. Marks after values point to notes of the source that are not given here.
What was measured:
[1] = test system: MT4 cells; test: Apoptosis assay; format: cell-based, human; conditions: MT4, 20 h exposure
Outline: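 Apoptosis read as cytoplasmic histone-associated DNA fragments with a Cell Death Detection ELISA kit. Exposure was 20 h for IM9 and MT4 and 40 h for W12 and U937. A405 was read kinetically at 30 °C, and the rate per hour came from linear regression of the linear portion. A Fas-activating antibody was the positive control.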

[2] = Bone marrow toxicity assay, erythroid progenitors; format: cell-based; conditions: human, erythroid bone marrow progenitor cells
[3] = test system: WI38 VA13; test: Growth of WI38 VA13; format: cell-based, human
Outline: (§1)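 Cell lines carrying integrated viral genomes were plated in 96-well plates in medium with test compound. Growth was read by ATP luminescence (CellTiter-Glo) for HEK293 and WI38 VA13, and by MTS reduction (A490 after 2 h at 37 °C) for Namalwa, W12 20861, SiHa, Caski and HeLa. K and Imax came from a fit to a modified Hill equation.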

[4] = test system: Jurkat; test: Growth of Jurkat, MTS; format: cell-based, human; conditions: 72 h
Outline: (§2)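 Cells were plated in 96-well plates in medium holding serial dilutions of test compound, 1 nM to 10 μM, with DMSO ≤1% (v/v) final. Growth was read by MTS after 72 h at 37 °C: 2 h with reagent plus phenazine methosulfate, then A490. K and Imax came from a fit to a modified Hill equation. Vero cells are African Green monkey.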

[5] = test system: U937; test: Growth of U937, MTS; format: cell-based, human
Outline: as §2

[6] = test system: BJAB; test: Growth of BJAB, MTS; format: cell-based, human; conditions: 72 h
Outline: as §2

[7] = test system: W12-20850 cells; test: Growth of W12-20850 cells, actin DNA by qPCR; format: cell-based, human
[8] = test system: a variety of unrelated viruses; test: Replication of a variety of unrelated viruses in vitro; format: cell-based
[9] = test system: MT4 cells; test: Growth of MT4 cell line; format: cell-based, human; conditions: for EC50: K ∼ EC50
[10] = test system: EBV; test: Viral yield in IM9 cells by quantitative PCR; format: cell-based; conditions: data not shown
[11] = test system: episomal HPV-16 DNA; test: Hybrid capture assay for HPV16 DNA in W12-20850 cells; format: cell-based
Outline: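 W12-20850 cells seeded at 7.5 × 10^3/well onto compound (100 to 0.001 μM), 4 days at 37 °C, 5% CO2. MTS growth read, then same cells lysed in 0.2N NaOH/1% Igepal. Episomal HPV-16 DNA measured by hybrid capture: 90 °C 6.5 min, 42 °C overnight, anti-digoxigenin HRP, chemiluminescence. HPV DNA/MTS ratio expressed as % of untreated control. Fit to modified Hill equation.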

[12] = test system: SV40 strain Pa-57; test: SV40 assay: SV40 replication in Vero cells, viral DNA by qPCR; format: cell-based; conditions: ratio proportional to viral DNA per cell
Outline: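 Vero cells at 2 × 10^4 cells/well were allowed to adhere for 4 h. They were infected with SV40 strain Pa-57 at MOI 0.1 for 2 h. Inoculum was removed and test compound added at 100 to 0.003 μM for 3 days. SV40 DNA was read by qPCR, and growth by MTS in parallel on uninfected cells. The SV40 DNA/MTS ratio was expressed as % of untreated control.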

[13] = test system: immortalized cell lines; test: Growth of immortalized cell lines; format: cell-based
[14] = test system: SiHa; test: Growth of SiHa; format: cell-based, human; conditions: 72 h
Outline: as §1

[15] = test system: HKC cells; test: mRNA measurement by RT-qPCR in HKC cells; format: cell-based, human; conditions: for Fold increase due to GSK983, ABCD1 mRNA / Fold increase due to GSK983, ABCG1 mRNA / Fold increase due to GSK983, ADAMTS5 mRNA / Fold increase due to GSK983, BIK mRNA / Fold increase due to GSK983, MDM2 mRNA / Fold increase due to GSK983, MGP mRNA / Fold increase due to GSK983, CDKN1A mRNA / Fold increase due to GSK983, CSF2 mRNA / Fold increase due to GSK983, IFI6 mRNA / Fold increase due to GSK983, IFI16 mRNA / Fold increase due to GSK983, MMP1 mRNA / Fold increase due to GSK983, IRF3 mRNA / Fold increase due to GSK983, IRF9 mRNA: HKC cells
[16] = test system: HPV-31; test: HPV DNA by qPCR in CIN612 cells; format: cell-based
[17] = test system: EBV; test: Lytic replication of EBV induced by sodium butyrate and PMA in P3HR1 cells; format: cell-based
[18] = Homo sapiens, read-out: K, growth, MTS
[19] = 10 nM, 24 h, not significantly different from 1
[20] = 100 nM, 24 h, not significantly different from 1
[21] = 100 nM, 48 h, not significantly different from 1

## O=C(N[C@@H]1CCCc2c1[nH]c1ccc(Cl)cc21)c1ccccn1 [GSK983, N-[(1R)-6-Chloro-2,3,4,9-tetrahydro-1H-carbazol-1-yl]-2-pyridinecarboxamide]
[1]
  Apoptosis: induced apoptosis
[2]
  CC50: > 10000 nM
[3]; Homo sapiens, WI-38 VA13, 72 h, read-out: K, Growth, CTG
  EC50: 16 ± 5 nM
[3]; WI38 VA13, SV40 integrated, 72 h
  Imax, Growth, CTG: 28% and 28 ± 2%
[4]; [18]
  EC50: 52 ± 3 nM
[4]; T lymphoblast
  Imax, Growth, MTS: 51 ± 1%
[5]; Homo sapiens, U-937, 72 h, read-out: K, growth, MTS
  EC50: 26 ± 4 nM
[5]; U937, 3 days, rate of MTS reduction
  Outcome of growth inhibition over time: cytostasis
[5]; U937, monocyte, 72 h
  Imax, Growth, MTS: 55 ± 2%
[6]; B lymphoblast
  Imax, Growth, MTS: 84 ± 1.5%
[6]; [18]
  EC50: 9 ± 0.6 nM
[7]; Homo sapiens, W12-20850, read-out: K, Growth, Actin DNA, qPCR
  EC50: 6 ± 0.4 nM
[7]; W12-20850
  Imax, Growth, Actin DNA, qPCR: 60 ± 1%
[8]; productive or episomal infections
  Observed maximum inhibition of viral DNA: 86–99%
[8]; read-out: EC50 values, replication of a variety of unrelated viruses in vitro
  EC50: 5 to 20 nM
[9]; Homo sapiens, MT4, 72 h, read-out: K, cell line growth, MT4 (HTLV1), CTG, 72 h
  EC50: 8 nM
[9]; MT4 (HTLV1) vs activated CD4 T cell
  Selectivity index: 7600 ± 1000
[9]; read-out: K, cell line growth, MT4 (HTLV1), CTG, 72 h
  EC50: 7.5 ± 0.6 nM
[10]
  Viral yield in IM9 cells by quantitative PCR: decrease in parallel with inhibition of cell growth
[11]; W12-20850
  Imax, Ratio, HPV DNA/MTS: 90 ± 2%
  K, Ratio, HPV DNA/MTS: 4.9 ± 0.5 nM
[11]; read-out: K, DNA, hybrid capture, W12-20850, HPV type 16, 4 days
  EC50: 4.5 ± 0.3 nM
[12]
  Imax for reduction of the ratio SV40 DNA / MTS activity of Vero cells: 79 ± 2%
  K for reduction of the ratio SV40 DNA / MTS activity of Vero cells: 12 ± 2 nM
[13]; EBV and HTLV-1 viral-immortalized cell lines vs related primary cells
  Selectivity index: approximately 1000
[13]; W12, U937 and IM9 growth curves
  Time after addition of the compound until reduction in growth rate: approximately 24 h
[13]; depending on the cell line
  Concentrations at which apoptosis or cytostasis is induced: over 20 nM
[13]; read-out: EC50 values, growth of cell lines immortalized by HTLV-1, EBV, HPV, SV40 and Ad-5
  EC50: 10 to 40 nM
[14]; HPV16 integrated
  Imax, Growth, MTS: 39 ± 1.6%
[14]; Homo sapiens, read-out: K, Growth, MTS
  EC50: 37 ± 6 nM
[15]; 10 nM, 24 h
  Fold increase due to GSK983, ABCD1 mRNA: 2.0 fold
  Fold increase due to GSK983, ABCG1 mRNA: 2.5 fold
  Fold increase due to GSK983, ADAMTS5 mRNA: 2.6 fold
  Fold increase due to GSK983, BIK mRNA: 2.2 fold
  Fold increase due to GSK983, MDM2 mRNA: 2.1 fold
  Fold increase due to GSK983, MGP mRNA: 1.9 fold
[15]; [19]
  Fold increase due to GSK983, CDKN1A mRNA: 1.7 ^b fold
  Fold increase due to GSK983, CSF2 mRNA: 1 ^b fold
  Fold increase due to GSK983, IFI6 mRNA: 1.3 ^b fold
  Fold increase due to GSK983, IFI16 mRNA: 2.3 ^b fold
  Fold increase due to GSK983, MMP1 mRNA: 5.8 ^b fold
[15]; 10 nM, 48 h
  Fold increase due to GSK983, ABCD1 mRNA: 4.5 fold
  Fold increase due to GSK983, ABCG1 mRNA: 3.1 fold
  Fold increase due to GSK983, ADAMTS5 mRNA: 2.3 fold
  Fold increase due to GSK983, BIK mRNA: 1.8 fold
  Fold increase due to GSK983, CDKN1A mRNA: 1.6 fold
  Fold increase due to GSK983, CSF2 mRNA: 4.1 fold
  Fold increase due to GSK983, IFI16 mRNA: 2.7 fold
  Fold increase due to GSK983, IRF3 mRNA: 2.4 fold
  Fold increase due to GSK983, MDM2 mRNA: 3.2 fold
  Fold increase due to GSK983, MGP mRNA: 2.9 fold
  Fold increase due to GSK983, MMP1 mRNA: 2.2 fold
[15]; 10 nM, 48 h, not significantly different from 1
  Fold increase due to GSK983, IRF9 mRNA: 1.5 ^b fold
[15]; 100 nM, 24 h
  Fold increase due to GSK983, ABCD1 mRNA: 2.3 fold
  Fold increase due to GSK983, ABCG1 mRNA: 5.0 fold
  Fold increase due to GSK983, BIK mRNA: 2.3 fold
  Fold increase due to GSK983, CDKN1A mRNA: 1.8 fold
  Fold increase due to GSK983, CSF2 mRNA: 2.8 fold
  Fold increase due to GSK983, IRF9 mRNA: 1.6 fold
  Fold increase due to GSK983, MDM2 mRNA: 2.4 fold
  Fold increase due to GSK983, MGP mRNA: 2.0 fold
[15]; [20]
  Fold increase due to GSK983, ADAMTS5 mRNA: 1.3 ^b fold
  Fold increase due to GSK983, IFI6 mRNA: 1.1 ^b fold
  Fold increase due to GSK983, IRF3 mRNA: 1.1 ^b fold
  Fold increase due to GSK983, MMP1 mRNA: 5.2 ^b fold
[15]; 100 nM, 48 h
  Fold increase due to GSK983, ABCD1 mRNA: 3.7 fold
  Fold increase due to GSK983, ABCG1 mRNA: 4.8 fold
  Fold increase due to GSK983, ADAMTS5 mRNA: 7.5 fold
  Fold increase due to GSK983, BIK mRNA: 3.7 fold
  Fold increase due to GSK983, CDKN1A mRNA: 4.3 fold
  Fold increase due to GSK983, CSF2 mRNA: 5.8 fold
  Fold increase due to GSK983, MDM2 mRNA: 2.9 fold
  Fold increase due to GSK983, MGP mRNA: 3.0 fold
  Fold increase due to GSK983, MMP1 mRNA: 5.0 fold
[15]; [21]
  Fold increase due to GSK983, IFI16 mRNA: 0.8 ^b fold
  Fold increase due to GSK983, IRF3 mRNA: 0.8 ^b fold
  Fold increase due to GSK983, IRF9 mRNA: 1.5 ^b fold
[15]; primary human keratinocytes, at both 10 and 100 nM, 546 genes
  Number of genes of the Pathway Set with significant increases in expression: 9 genes
[16]; CIN612, HPV type 31
  Imax, HPV DNA, qPCR: 86 ± 1%
[16]; HPV DNA qPCR in CIN612 vs HKC
  Selectivity index: 16,600 ± 5,000
[16]; read-out: K, HPV DNA, qPCR
  EC50: 2.4 ± 0.1 nM
[17]; at concentrations below 1 μM
  Susceptibility of lytic replication of EBV: not susceptible
[17]; below 10 μM, data not shown
  Inhibition of lytic replication of EBV below 10 μM: No significant inhibition
[17]; induced by sodium butyrate and PMA in P3HR1 cells, data not shown
  Inhibition of lytic replication of EBV: did not inhibit

From paper PMC7114156 (Antiviral Research, 2009)
